Test results reported in ChEMBL document CHEMBL1124735, “Dehydrogenase binding by tiazofurin anabolites” (J Med Chem, 1990).

What was measured:
[1] = test system: NC(=O)c1ccc[n+]([C@@H]2O[C@H](COP(=O)([O-])OP(=O)(O)OC[C@H]3O[C@@H](n4cnc5c(N)ncnc54)[C@H](O)[C@@H]3O)[C@@H](O)[C@H]2O)c1; assay: In vitro inhibitory activity against horse liver Alcohol dehydrogenase; conditions: Equus caballus
[2] = test system: NC(=O)c1ccc[n+]([C@@H]2O[C@H](COP(=O)([O-])OP(=O)(O)OC[C@H]3O[C@@H](n4cnc5c(N)ncnc54)[C@H](O)[C@@H]3O)[C@@H](O)[C@H]2O)c1; assay: In vitro inhibitory activity against bovine liver glutamate dehydrogenase (GDH)
[3] = test system: NC(=O)c1ccc[n+]([C@@H]2O[C@H](COP(=O)([O-])OP(=O)(O)OC[C@H]3O[C@@H](n4cnc5c(N)ncnc54)[C@H](O)[C@@H]3O)[C@@H](O)[C@H]2O)c1; assay: In vitro inhibitory activity against pig heart lactate dehydrogenase (LDH); conditions: Sus scrofa
How it was run: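 Pig heart enzymes (cytoplasmic MDH or LDH, from ammonium sulfate suspension) assayed in 0.05 M Tris HCl pH 9.0, with NAD as substrate; rates from NADH appearance by A340 (ε 6.22 mM⁻¹cm⁻¹) or fluorescence calibrated against NADH standards. Run at least in duplicate; kinetic constants from Lineweaver-Burk plots by linear regression.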

L-lactate dehydrogenase B chain (Sus scrofa), P00336, sequence (P00336 whole entry): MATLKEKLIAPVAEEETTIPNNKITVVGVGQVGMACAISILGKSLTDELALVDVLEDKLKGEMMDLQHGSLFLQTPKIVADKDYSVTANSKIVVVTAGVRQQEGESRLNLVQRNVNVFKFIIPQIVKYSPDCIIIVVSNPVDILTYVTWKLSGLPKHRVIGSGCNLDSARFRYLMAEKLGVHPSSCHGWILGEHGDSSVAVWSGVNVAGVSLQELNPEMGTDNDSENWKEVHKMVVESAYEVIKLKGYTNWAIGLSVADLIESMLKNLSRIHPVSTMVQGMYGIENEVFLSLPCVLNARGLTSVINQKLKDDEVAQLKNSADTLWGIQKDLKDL
Alcohol dehydrogenase (Equus caballus), sequence (P00328 whole entry, looked up): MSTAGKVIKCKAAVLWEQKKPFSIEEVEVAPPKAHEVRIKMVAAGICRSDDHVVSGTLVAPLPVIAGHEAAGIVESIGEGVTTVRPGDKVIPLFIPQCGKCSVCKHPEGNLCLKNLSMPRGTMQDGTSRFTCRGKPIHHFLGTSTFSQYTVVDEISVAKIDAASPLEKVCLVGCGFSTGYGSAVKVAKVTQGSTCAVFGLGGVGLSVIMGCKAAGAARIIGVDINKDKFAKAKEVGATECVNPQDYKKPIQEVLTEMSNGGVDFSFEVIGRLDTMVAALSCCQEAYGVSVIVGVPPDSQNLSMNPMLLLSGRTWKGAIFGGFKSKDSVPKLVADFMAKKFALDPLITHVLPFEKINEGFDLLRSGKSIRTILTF
Alcohol dehydrogenase (Equus caballus), sequence (P00327 whole entry, looked up): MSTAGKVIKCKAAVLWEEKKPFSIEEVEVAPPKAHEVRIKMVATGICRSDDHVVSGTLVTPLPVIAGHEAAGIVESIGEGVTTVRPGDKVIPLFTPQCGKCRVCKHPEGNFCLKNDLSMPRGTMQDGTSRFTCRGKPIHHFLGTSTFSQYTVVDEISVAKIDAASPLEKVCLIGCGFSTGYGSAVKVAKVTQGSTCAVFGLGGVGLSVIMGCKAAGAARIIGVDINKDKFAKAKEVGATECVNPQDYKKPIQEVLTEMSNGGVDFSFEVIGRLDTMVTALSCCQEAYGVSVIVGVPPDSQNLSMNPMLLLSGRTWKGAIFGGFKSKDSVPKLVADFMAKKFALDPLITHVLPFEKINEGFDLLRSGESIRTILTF
Glutamate dehydrogenase 1, mitochondrial (Bos taurus), P00366, sequence (P00366 whole entry): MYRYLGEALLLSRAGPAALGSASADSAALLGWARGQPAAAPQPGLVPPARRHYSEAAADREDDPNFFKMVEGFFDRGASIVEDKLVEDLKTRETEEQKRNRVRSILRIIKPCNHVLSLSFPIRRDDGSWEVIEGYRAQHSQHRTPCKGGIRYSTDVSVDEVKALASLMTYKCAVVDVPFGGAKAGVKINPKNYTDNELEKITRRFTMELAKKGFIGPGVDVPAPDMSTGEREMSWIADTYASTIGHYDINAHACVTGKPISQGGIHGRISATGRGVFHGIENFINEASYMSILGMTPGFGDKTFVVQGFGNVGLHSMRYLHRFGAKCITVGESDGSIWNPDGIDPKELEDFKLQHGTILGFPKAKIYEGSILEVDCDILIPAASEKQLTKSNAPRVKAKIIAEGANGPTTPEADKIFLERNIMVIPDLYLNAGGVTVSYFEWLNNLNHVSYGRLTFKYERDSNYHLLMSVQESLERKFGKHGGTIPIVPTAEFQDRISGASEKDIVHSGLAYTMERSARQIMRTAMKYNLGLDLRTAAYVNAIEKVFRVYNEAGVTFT

Alcohol dehydrogenase (Equus caballus) (from UniProt P00327+P00328)
Km [1]: 22.3 µM

Glutamate dehydrogenase 1, mitochondrial (Bos taurus), P00366
Km [2]: 20 µM

L-lactate dehydrogenase B chain (Sus scrofa), P00336
Km [3]: 84.4 µM
